Results of several laboratories.
Lines come from different studies, so protocols differ.

SMILES	technique	medium	time	logP
O=C(c1cc(Cc2n[nH]c(=O)c3ccccc23)ccc1F)N1CCN(C(=O)C2CC2)CC1	–	–	–	1.55
CC(=O)c1ccccc1	–	water	1 h	1.51
CNC(=O)c1ccccc1Sc1ccc2c(/C=C/c3ccccn3)n[nH]c2c1	–	–	–	3.1
CC1=NN(CNc2c(O)c(S(=O)(=O)O)cc3ccccc23)C(=O)C1=NNn1c(-c2ccccc2)nc2ccccc2c1=O	–	–	–	5.01
N#Cc1[nH]nnc1-c1csc(-c2ccc(Cl)cc2)n1	potentiometric	–	–	4.5
Nc1nc(-c2ccccc2)nc2[nH]nc(Nc3ccc(C(F)(F)F)cc3)c12	–	–	–	2.85
C=C[C@H]1C[N@@]2CC[C@H]1C[C@@H]2[C@@H](O)c1ccnc2ccc(OC)cc12	–	water	–	2.84
O=C(O)CCCNC(=O)c1ccc(O)c2ncccc12	–	–	–	0.71
CC1=NN(CNc2ccc(Cl)cc2)C(=O)C1=NNn1c(-c2ccccc2)nc2ccccc2c1=O	–	–	–	5.1
C=C(C)[C@@H]1CCC(C)=C[C@H]1c1c(O)cc(CCCCC)cc1O	–	–	–	7.11
CC1=NN(CNC(=O)c2ccccn2)C(=O)C1=NNn1c(-c2ccccc2)nc2ccccc2c1=O	–	–	–	3.26
N#Cc1[nH]nnc1-c1cc(Cl)cc(/C=C/c2cccc(C(F)(F)F)c2)c1	potentiometric	–	–	5.4
CC(=O)NCN1N=C(C)C(=NNn2c(-c3ccccc3)nc3ccccc3c2=O)C1=O	–	–	–	2.24
CCc1nc(N)nc(N)c1-c1ccc(Cl)cc1	–	–	–	3.14
CC1=NN(CNC(=O)c2ccccc2)C(=O)C1=NNn1c(-c2ccccc2)nc2ccccc2c1=O	–	–	–	4.09
CC(=O)N1N=C(c2cccc(O)c2)CC1c1ccc(Cl)cc1 (stereo not shown)	potentiometric	–	–	2.98
